Calls of active or inactive are those of the source. The rule behind the calls is not given here.
Tested on: Saccharomyces cerevisiae
Assay: Inhibition of yeast chitin synthase at 100 ug/mL by high throughput assay
Method in brief: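 Cell-extract enzymatic assay of chitin synthesis. Cells were pelleted at 1500 × g for 10 min at 4 °C, then broken by grinding with glass beads under liquid nitrogen. Activity was scored as percent inhibition, also converted to D = log[a/(100−a)] − log Mw.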

| SMILES | inhibition |
| --- | --- |
| CCCCC(CCCC)N(NC(=O)c1ccccc1Cl)C(=O)c1cccc(F)c1 | Active |
| CCCCC(CCCC)N(NC(=O)c1ccc(Cl)cc1Cl)C(=O)c1cc(C)cc(C)c1 | Active |
| CCCCC(CCCC)N(NC(=O)c1ccccc1Cl)C(=O)c1ccc(F)cc1 | Active |
| CCCCC(CCCC)N(NC(=O)c1ccc(Cl)cc1)C(=O)c1ccccc1OC | Active |
| CCCCC(CCCC)N(NC(=O)c1ccc(CC)cc1)C(=O)c1cc(F)c(OC)c(F)c1F | Active |
| CCCCC(CCCC)N(NC(=O)c1ccc(CC)cc1)C(=O)c1cc(C)cc(C)c1 | Active |
| CCCCC(CCCC)N(NC(=O)c1cc(C)cc(C)c1)C(=O)c1ccc(CC)cc1 | Active |
| CCCCC(CCCC)N(NC(=O)c1cc(OC)c(OC)c(OC)c1)C(=O)c1cc(F)c(OC)c(F)c1F | Active |
| CCCCC(CCCC)N(NC(=O)c1ccc(CC)cc1)C(=O)c1ccccc1OC | 79% |
| CCCCC(CCCC)N(NC(=O)c1ccc(Cl)cc1)C(=O)c1cc(C)cc(C)c1 | Active |
| CCCCC(CCCC)N(NC(=O)c1cccc(OC)c1)C(=O)c1ccccc1 | Active |
| CCCCC(CCCC)N(NC(=O)c1ccc(CC)cc1)C(=O)CCl | Active |
| CCCCC(CCCC)N(NC(=O)c1ccc(CC)cc1)C(=O)c1ccc2c(c1)OCO2 | Active |
| CCCCC(CCCC)N(NC(=O)c1ccccc1Cl)C(=O)c1cc(C)cc(C)c1 | Active |
| CCCCC(CCCC)N(NC(=O)c1ccccc1Cl)C(=O)c1ccccc1OC | 81% |
| CCCCC(CCCC)N(NC(=O)c1ccccc1Cl)C(=O)c1ccccc1 | Active |
| CCCCC(CCCC)N(NC(=O)c1cc(OC)c(OC)c(OC)c1)C(=O)c1ccccc1Cl | Active |
| CCCCC(CCCC)N(NC(=O)c1cc(OC)c(OC)c(OC)c1)C(=O)c1cc(C)cc(C)c1 | Active |
| CCCCC(CCCC)N(NC(=O)c1ccc(CC)cc1)C(=O)c1ccccc1Cl | Active |
